In paper PMC10732652 (Virulence, 2023):
Entries after “also recorded” stand apart in the source; their conditions may differ.

Assays:
ScpC protease [1] = conditions: S. pyogenes; cited from earlier work
PepO [2] = test: 500 nM of PepO in PBS; conditions: S. suis, 37°C, up to 3 hours
aminopeptidase ApdS = conditions: S. suis; cited from earlier work
Mouse neutrophils = test: Neutrophil chemotaxis assay; format: cell-based; conditions: 1 μM in bottom chamber, 5 × 10^5 cells, 40 minutes, 37°C
Procedure, shortened: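 Bone-marrow neutrophils from C57BL/6 mice, purified on Histopaque-1119/1077 gradients, CellTracker Green-labelled, 1 × 10^7 cells/ml in RPMI-1640. 5 × 10^5 cells placed in Transwell inserts; 1 μM peptides, PepO digests or fragments in lower chamber; 5 μM fMLP as positive control. 40 min at 37°C, migrated cells counted by fluorescence microscopy. CI = cells migrating toward stimulus ÷ toward medium.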

PepO [3] = test: Cleavage of cathelicidins by recombinant PepO; format: in vitro ADME, Streptococcus suis; conditions: 20 μM peptide, 500 nM PepO, PBS, 37°C, 3 hours; SDS-PAGE
Procedure, shortened: (§1)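 Enzyme: His-tagged PepO (aa 29–663) or its Glu513→Ala variant, expressed from pET22b in E. coli BL21(DE3) with 0.5 mM IPTG at 16°C for 12 h. Purified by Ni-Sepharose and exchanged into PBS. Substrates were synthetic LL-37 or mCRAMP (>95% purity). Uncleaved peptide served as control. Products were analysed by SDS-PAGE or MALDI-TOF/TOF MS.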

ScpC protease [4] = conditions: cited from earlier work
S. suis ΔpepO = test: Live/Dead staining; format: cell-based, Streptococcus suis; conditions: 1 × 10^5 CFU/ml, 2 μM, 1 hour, CLSM
Procedure, shortened: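 S. suis serotype 2 strain 05ZYH33 ΔpepO mutant, grown in TSB at 37°C/5% CO2; fresh culture washed twice, diluted to 1 × 10^5 CFU/ml. Exposed 1 h to 2 μM cathelicidin peptides, their PepO digests (20 μM peptide + 500 nM His-tagged PepO, PBS, 37°C, 3 h) or truncated fragments. BacLight stained, washed after 15 min, confocal imaging: SYTO9 480/500 nm, PI 490/635 nm.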

[5] = test system: Mouse peritoneal macrophages; test: Lysosome formation analysis; format: cell-based; conditions: 2 μM, 37°C, 4 hours, 5 × 10^4 cells, CLSM
Procedure, shortened: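 Macrophages from peritoneal fluid of C57BL/6 mice 3 days after i.p. thioglycollate; spun 600 × g 10 min, kept in RPMI-1640, non-adherent cells removed at 6 h. 5 × 10^4 cells exposed 4 h at 37°C to peptides, PepO digests or fragments. Fixed in 4% formaldehyde, permeabilised with 0.1% Triton X-100, blocked in 3% BSA. Rabbit anti-LAMP1 (37°C, 1 h), Alexa Fluor 594 secondary, DAPI; confocal imaging.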

PepOE513A = test: Cleavage of cathelicidins by catalytic site-mutated PepOE513A; format: in vitro ADME, Streptococcus suis; conditions: 20 μM peptide, 500 nM PepOE513A, PBS, 37°C, 3 hours; SDS-PAGE
Procedure, shortened: as §1

[6] = test system: S. suis WT, ΔpepO, and CΔpepO strains; test: Bactericidal assay, sensitivity of S. suis strains toward cathelicidins; format: cell-based, Streptococcus suis; conditions: 8 × 10^4 CFU/ml in PBS, peptide 0–4 μM, 37°C, 1 hour, CFU counting on TSA
Procedure, shortened: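 S. suis serotype 2 strain 05ZYH33 (wild type), its ΔpepO mutant and the complemented strain were grown in TSB at 37°C with 5% CO2 to OD600 0.5. Cells were washed twice and resuspended in PBS. After 1 h at 37°C with LL-37 or mCRAMP, samples were serially diluted and plated on TSA to count surviving CFU.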

ApdS = conditions: cited from earlier work

Row | Substance | Chemotaxis of neutrophils (chemotaxis index, CI) (Mouse neutrophils) | Cleavage by PepO (PepO [3]) | Membrane damage, viable and dead bacteria (SYTO9/PI) (S. suis ΔpepO) | Lysosome formation (LAMP1) [5] | further results
1 | GLLRKGGEKIGEKLKKIGQKIKNFFQKLVPQPEQ | – | – | – | – | not cleaved (ScpC protease [1]): cannot cleave mCRAMP
2 | LLGDFFRKSKEKIGKEFKRIVQRIKDFLRNLVPRTES | – | – | – | – | fragment found (PepO [2]): FR-7 (F6-K12); FRKSKEK, major; also recorded: IG-7 (I13-R19); IGKEFKR, major; fragment found (aminopeptidase ApdS): 3 AA at the N-terminal
3 | mCRAMP | chemoattracted mouse neutrophils just as well as LL-37 | also cleaved by PepO | the number of dead bacteria was clearly larger than that in the PBS-treated group | facilitated lysosome formation in mouse macrophages | Cleavage by ScpC protease (ScpC protease [4]): cannot cleave mCRAMP
4 | LL-37 | effectively chemoattracted mouse neutrophils | the band intensity of LL-37 disappeared | the number of dead bacteria was clearly larger than that in the PBS-treated group | facilitated lysosome formation in mouse macrophages | Cleavage by PepOE513A (PepOE513A): could not cleave LL-37; Resistance of complementary strain CΔpepO [6]: partially restored; Time to cleavage by ApdS (ApdS): in just a few seconds
